Assay results as given in ChEMBL document CHEMBL1759883, “Synthesis and biological evaluation of indazole derivatives” (Eur J Med Chem, 2011).

Legend:
[1] = target: Nitric oxide synthase 1 (Rattus norvegicus) (UniProt P29476); assay: Inhibition of nNOS in untreated Wistar rat striata assessed as inhibition of [3H]L-arginine to [3H]L-citrulline conversion at 1 mM by liquid scintillation counting
[2] = target: Nitric oxide synthase, inducible (Rattus norvegicus) (UniProt Q06518); assay: Inhibition of iNOS in LPS-stimulated Wistar rat lung assessed as inhibition of [3H]L-arginine to [3H]L-citrulline conversion at 1 mM by liquid scintillation counting
Nitric oxide synthase, inducible (Rattus norvegicus), sequence (Q06518 whole entry): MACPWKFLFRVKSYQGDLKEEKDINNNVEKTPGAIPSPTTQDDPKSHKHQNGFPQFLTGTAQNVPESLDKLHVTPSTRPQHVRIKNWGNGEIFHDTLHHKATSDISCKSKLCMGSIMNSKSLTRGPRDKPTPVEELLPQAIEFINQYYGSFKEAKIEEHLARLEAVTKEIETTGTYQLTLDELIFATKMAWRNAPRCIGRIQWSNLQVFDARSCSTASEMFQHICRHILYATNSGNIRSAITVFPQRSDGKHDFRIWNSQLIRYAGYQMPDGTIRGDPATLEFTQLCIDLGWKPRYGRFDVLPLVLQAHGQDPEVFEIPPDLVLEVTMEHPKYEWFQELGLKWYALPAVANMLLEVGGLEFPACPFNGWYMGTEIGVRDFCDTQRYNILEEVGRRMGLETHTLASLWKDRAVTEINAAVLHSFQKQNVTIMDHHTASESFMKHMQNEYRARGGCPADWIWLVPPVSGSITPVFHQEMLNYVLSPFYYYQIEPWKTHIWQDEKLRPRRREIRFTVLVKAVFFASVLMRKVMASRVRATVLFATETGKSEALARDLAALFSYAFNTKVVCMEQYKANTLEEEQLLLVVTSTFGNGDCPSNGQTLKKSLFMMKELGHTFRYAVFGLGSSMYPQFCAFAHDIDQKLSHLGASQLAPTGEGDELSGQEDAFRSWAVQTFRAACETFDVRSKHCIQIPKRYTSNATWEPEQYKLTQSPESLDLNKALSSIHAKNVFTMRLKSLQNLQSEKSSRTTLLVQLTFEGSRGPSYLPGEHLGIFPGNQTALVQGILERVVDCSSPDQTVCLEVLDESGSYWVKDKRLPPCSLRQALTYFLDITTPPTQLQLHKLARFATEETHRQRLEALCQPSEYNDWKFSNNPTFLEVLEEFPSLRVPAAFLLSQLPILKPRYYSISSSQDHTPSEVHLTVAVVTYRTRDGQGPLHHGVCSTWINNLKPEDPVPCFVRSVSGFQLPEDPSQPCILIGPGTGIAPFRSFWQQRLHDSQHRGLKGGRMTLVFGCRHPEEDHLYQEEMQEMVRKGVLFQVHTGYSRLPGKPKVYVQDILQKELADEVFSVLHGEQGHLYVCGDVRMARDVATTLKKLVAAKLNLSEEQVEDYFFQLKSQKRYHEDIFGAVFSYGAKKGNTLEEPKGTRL
Method in brief: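 Lungs from male Wistar rats (220–250 g) taken 6 h after i.v. LPS (10 mg/kg in saline), homogenized in Tris buffer pH 7.6 with protease inhibitors, and spun at 2500g. The supernatant was incubated 30 min at 37 °C with 10 µM L-arginine plus 40 nM L-³H-arginine, cofactors, 0.75 mM NADPH (final) and 10 mM EDTA. ³H-citrulline was isolated on Dowex-50W; compounds at 1 mM.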

Rattus norvegicus = species: Rattus norvegicus; assay: Selectivity ratio of inhibition of iNOS in Wistar rat lung to inhibition of nNOS in Wistar rat striata
Nitric oxide synthase 1 = Nitric oxide synthase 1 (Rattus norvegicus, UniProt P29476); assay: Inhibition of nNOS in untreated Wistar rat striata assessed as inhibition of [3H]L-arginine to [3H]L-citrulline conversion by liquid scintillation counting
Nitric oxide synthase 1, sequence (P29476 whole entry): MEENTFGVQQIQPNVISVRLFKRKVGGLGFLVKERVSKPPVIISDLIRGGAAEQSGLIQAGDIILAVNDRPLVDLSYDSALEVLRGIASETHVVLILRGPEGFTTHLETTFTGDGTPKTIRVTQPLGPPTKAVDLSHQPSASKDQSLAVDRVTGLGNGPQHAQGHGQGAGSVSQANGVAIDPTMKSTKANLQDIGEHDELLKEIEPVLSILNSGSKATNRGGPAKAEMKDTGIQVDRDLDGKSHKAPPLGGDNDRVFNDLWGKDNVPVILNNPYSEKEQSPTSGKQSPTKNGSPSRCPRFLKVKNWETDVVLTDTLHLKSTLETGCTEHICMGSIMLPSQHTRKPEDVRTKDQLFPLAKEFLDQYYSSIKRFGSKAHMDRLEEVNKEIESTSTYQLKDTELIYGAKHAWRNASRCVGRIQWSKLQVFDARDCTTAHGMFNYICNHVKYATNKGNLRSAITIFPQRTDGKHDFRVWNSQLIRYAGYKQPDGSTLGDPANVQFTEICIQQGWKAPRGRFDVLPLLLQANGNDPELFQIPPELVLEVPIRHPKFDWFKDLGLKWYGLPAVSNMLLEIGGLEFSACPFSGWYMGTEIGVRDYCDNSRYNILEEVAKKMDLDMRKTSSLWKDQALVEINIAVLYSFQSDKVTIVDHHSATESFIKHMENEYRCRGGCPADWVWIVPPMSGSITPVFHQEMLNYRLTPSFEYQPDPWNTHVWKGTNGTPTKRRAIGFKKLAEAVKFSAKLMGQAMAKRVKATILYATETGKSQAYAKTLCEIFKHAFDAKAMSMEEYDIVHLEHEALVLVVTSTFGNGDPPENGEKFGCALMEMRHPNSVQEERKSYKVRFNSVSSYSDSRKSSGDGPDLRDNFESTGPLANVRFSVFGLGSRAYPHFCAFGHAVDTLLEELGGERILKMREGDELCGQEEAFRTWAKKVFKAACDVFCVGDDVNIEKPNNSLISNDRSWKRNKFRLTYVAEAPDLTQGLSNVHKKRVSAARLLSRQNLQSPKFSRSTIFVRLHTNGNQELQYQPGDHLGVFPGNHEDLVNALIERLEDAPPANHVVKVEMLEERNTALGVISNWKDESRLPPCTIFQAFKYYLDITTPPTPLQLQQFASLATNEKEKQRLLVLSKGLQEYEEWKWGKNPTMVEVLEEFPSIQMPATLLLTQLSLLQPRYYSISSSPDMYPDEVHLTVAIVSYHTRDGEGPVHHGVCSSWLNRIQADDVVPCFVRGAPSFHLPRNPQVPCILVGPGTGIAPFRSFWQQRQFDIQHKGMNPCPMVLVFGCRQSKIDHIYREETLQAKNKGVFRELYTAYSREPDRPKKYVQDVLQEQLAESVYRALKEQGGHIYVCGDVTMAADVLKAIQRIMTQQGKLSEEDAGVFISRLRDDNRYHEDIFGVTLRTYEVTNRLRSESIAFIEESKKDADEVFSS

Nitric oxide synthase 1 (Rattus norvegicus), sequence (P29476 whole entry): as above

IC50 (Nitric oxide synthase 1)	Compound	inhibition [1]	inhibition [2]	Ratio (Rattus norvegicus)
–	O=C(O)c1c(F)c(F)c2c(O)n[nH]c2c1F	5.4%	42%	–
–	CCc1n[nH]c2ccccc12	18.8%	–	–
–	Fc1c(F)c(F)c(-c2n[nH]c3c(F)c(F)c(F)c(F)c23)c(F)c1F	–	–	10
–	Cc1n[nH]c2c(F)c(F)ccc12	58.4%	69.2%	–
–	Fc1c(F)c(F)c2[nH]ncc2c1F	43.3%	98.7%	2
–	N#Cc1cccc2cn[nH]c12	88%	80%	–
–	O=C(O)c1c(F)c(F)c2[nH]nc(O)c2c1F	12.1%	16.3%	–
–	COC(=O)c1c(F)c(F)c2c(O)n[nH]c2c1F	19.7%	46.2%	–
–	Oc1n[nH]c2cc(F)cc(F)c12	11.1%	48.1%	–
–	Cc1n[nH]c2ccccc12	33.7%	77.4%	–
–	CCOC(=O)c1c(F)c(F)c2c(O)n[nH]c2c1F	10.2%	53.5%	–
–	COC(=O)c1c(F)c(F)c(F)c2c(O)n[nH]c12	5.1%	49.6%	–
–	Cc1n[nH]c2c([N+](=O)[O-])c(F)cc(F)c12	90%	92%	–
–	FC(F)(F)c1n[nH]c2ccccc12	69.9%	80.1%	–
–	CCOC(=O)c1c(F)c(F)c(F)c2[nH]nc(O)c12	1.2%	38.7%	–
–	O=[N+]([O-])c1c(F)cc(F)c2c(O)n[nH]c12	14.9%	91%	6
–	COc1cccc2c[nH]nc12	–	70%	–
–	O=[N+]([O-])c1cccc2c(O)n[nH]c12	18.9%	8.2%	–
–	COC(=O)c1c(F)c(F)c2[nH]nc(O)c2c1F	13.3%	48.9%	–
–	Cc1n[nH]c2cc(F)cc(F)c12	52.1%	74.3%	–
–	CCOC(=O)c1c(F)c(F)c(F)c2c(O)n[nH]c12	5.6%	43.7%	–
–	O=C(O)c1c(F)c(F)c(F)c2c(O)n[nH]c12	11.1%	40.7%	–
–	Cc1n[nH]c2c(F)c(F)c([N+](=O)[O-])cc12	85.4%	95.6%	–
–	CCOC(=O)c1c(F)c(F)c2[nH]nc(O)c2c1F	2.5%	51.8%	–
–	COC(=O)c1c(F)c(F)c(F)c2[nH]nc(O)c12	6.3%	22.6%	–
–	Oc1n[nH]c2ccccc12	31.4%	55.1%	–
–	Oc1n[nH]c2c(F)c(F)ccc12	57.1%	89.1%	–
–	O=C(O)c1c(F)c(F)c(F)c2[nH]nc(O)c12	1.8%	62.6%	35
–	c1ccc2[nH]ncc2c1	11.2%	45%	–
> 1000 µM	O=c1[nH][nH]c2ccccc12	–	–	–
